Where a SMILES comes first, the peptide text is derived from it. The star is where a group is joined. Myristoyl = CCCCCCCCCCCCCC(=O)*
Columns and labels:
[1] = tested on: Prkcz−/− mice (drug reward memory); assay: Cocaine conditioned place preference, non-cannulated Prkcz−/− mice; assay type: in vivo; conditions: cocaine 10 mg/kg i.p.; male mice; t=0.153, P=0.88
[2] = biological target: T1, PKMζ (Rattus norvegicus, UniProt P09217); assay: LANCE TR-FRET in vitro kinase assay, purified PKMζ; assay type: biochemical
T1 sequence (P09217 1-409 isoform P09217-2): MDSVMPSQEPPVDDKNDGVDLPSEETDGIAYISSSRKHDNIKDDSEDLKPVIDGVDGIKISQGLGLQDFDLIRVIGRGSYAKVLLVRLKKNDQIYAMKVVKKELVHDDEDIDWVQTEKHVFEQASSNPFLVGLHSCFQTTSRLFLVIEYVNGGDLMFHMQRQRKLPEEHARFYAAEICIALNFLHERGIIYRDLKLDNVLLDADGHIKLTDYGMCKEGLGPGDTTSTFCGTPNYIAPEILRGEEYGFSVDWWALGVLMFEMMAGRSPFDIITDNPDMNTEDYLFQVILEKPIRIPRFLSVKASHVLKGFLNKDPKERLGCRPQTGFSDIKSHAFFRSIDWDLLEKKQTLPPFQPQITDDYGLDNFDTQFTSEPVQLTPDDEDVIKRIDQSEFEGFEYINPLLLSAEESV

[3] = biological target: T2, PKCζ (Rattus norvegicus, UniProt P09217); assay: LANCE TR-FRET in vitro kinase assay, purified PKCζ; assay type: biochemical
T2 sequence (P09217 1-592): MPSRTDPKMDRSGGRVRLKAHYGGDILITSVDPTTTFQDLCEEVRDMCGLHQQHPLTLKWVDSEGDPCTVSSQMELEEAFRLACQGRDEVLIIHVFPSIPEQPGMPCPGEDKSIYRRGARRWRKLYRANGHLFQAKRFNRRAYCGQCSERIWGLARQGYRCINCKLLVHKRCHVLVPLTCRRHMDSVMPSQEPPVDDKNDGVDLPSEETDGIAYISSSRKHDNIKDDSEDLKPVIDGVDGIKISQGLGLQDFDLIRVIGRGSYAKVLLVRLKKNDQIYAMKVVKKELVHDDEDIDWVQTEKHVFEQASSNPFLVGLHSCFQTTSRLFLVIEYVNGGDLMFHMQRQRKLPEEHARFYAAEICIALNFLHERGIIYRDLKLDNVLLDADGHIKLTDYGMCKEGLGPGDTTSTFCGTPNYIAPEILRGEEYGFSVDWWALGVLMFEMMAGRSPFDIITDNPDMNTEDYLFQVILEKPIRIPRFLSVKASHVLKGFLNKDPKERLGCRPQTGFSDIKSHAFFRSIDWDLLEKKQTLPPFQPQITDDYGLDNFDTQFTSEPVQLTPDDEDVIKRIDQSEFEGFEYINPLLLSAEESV

[4] = tested on: Prkcz−/− mice (cocaine reward memory); assay type: in vivo; conditions: ZIP 10 nmol/µl, 1 µl per side into NAc
How it was run: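 Two-chamber CPP with 20-min conditioning sessions; saline or cocaine 10 mg/kg i.p., counterbalanced. Bilateral cannulae placed in the NAc (1.40 mm anterior, ±1.0 mm lateral, −3.8 mm ventral) under ketamine/xylazine, with one week of recovery. ZIP at 10 mM in 0.9% saline, or saline, via injectors 0.7 mm past the guides, left 1 min. Index: cocaine-side time on test minus preconditioning time. Mice with placements outside the NAc (Nissl) and Grubbs outliers excluded.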

[5] = tested on: fear memory in rats; conditions: ZIP administration into the amygdala; cited from earlier work
[6] = tested on: object location memory in rats; conditions: ZIP bilaterally into the hippocampus; cited from earlier work
[7] = tested on: cocaine reward memory in rats; conditions: ZIP injection into the NAc; cited from earlier work
[8] = biological target: T3, PKCι (Rattus norvegicus, UniProt F1M7Y5); assay: LANCE TR-FRET in vitro kinase assay, purified PKCι; assay type: biochemical
T3 sequence (F1M7Y5 1-596): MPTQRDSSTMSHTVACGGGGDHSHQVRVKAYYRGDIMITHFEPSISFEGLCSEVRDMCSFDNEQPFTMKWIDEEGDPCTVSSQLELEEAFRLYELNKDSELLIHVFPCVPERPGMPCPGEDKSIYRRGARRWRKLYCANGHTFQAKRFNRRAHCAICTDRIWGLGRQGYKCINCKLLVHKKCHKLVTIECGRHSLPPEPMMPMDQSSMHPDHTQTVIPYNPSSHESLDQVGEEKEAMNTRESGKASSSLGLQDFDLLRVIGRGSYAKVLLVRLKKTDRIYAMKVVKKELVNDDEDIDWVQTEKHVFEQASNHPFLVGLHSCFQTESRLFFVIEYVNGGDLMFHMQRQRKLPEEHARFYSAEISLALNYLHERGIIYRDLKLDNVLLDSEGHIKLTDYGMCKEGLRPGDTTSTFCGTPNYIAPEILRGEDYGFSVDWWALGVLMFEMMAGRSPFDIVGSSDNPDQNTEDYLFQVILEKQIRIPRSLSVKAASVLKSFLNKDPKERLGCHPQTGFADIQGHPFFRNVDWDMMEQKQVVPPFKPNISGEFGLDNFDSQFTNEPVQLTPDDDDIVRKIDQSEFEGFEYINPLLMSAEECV

Compound	Ki [2] [µM]	inhibition of PKMζ, PKCι and PKCζ compared (Ki), in words ([2]; in vitro kinase assay, PKMζ)	Ki [3] [µM]	Ki [8] [µM]	other results
COC(=O)[C@H]1[C@@H](OC(=O)c2ccccc2)C[C@@H]2CC[C@H]1N2C [cocaine]	–	–	–	–	cocaine CPP index, Prkcz−/− versus wild-type, in words [1]: no genotype difference in the cocaine CPP index
CCCCCCCCCCCCCC(=O)N[C@@H](CO)C(=O)N[C@H](C(=O)N[C@@H](Cc1ccc(O)cc1)C(=O)N[C@@H](CCCNC(=N)N)C(=O)N[C@@H](CCCNC(=N)N)C(=O)NCC(=O)N[C@@H](C)C(=O)N[C@@H](CCCNC(=N)N)C(=O)N[C@@H](CCCNC(=N)N)C(=O)N[C@@H](Cc1c[nH]c2ccccc12)C(=O)N[C@@H](CCCNC(=N)N)C(=O)N[C@@H](CCCCN)C(=O)N[C@@H](CC(C)C)C(=O)O)[C@@H](C)CC [ZIP, myristoylated zeta inhibitory peptide] (Myristoyl-SIYRRGARRWRKL-OH; C-terminus assumed)	2.11	inhibited PKMζ, PKCι and PKCζ with similar Ki values	1.7	1.43	difference in Ki values between ZIP and scrambled ZIP ([2]; PKMζ, in vitro kinase assay): 7.3 -fold; t statistic for ZIP versus saline, cocaine CPP [4]: 2.258; performance in cued fear conditioning, in words [5]: impaired; object location memory performance, in words [6]: impaired; cocaine reward memory, in words [7]: can erase cocaine reward memory
CCCCCCCCCCCCCC(=O)N[C@@H](CCCNC(=N)N)C(=O)N[C@@H](CC(C)C)C(=O)N[C@@H](Cc1ccc(O)cc1)C(=O)N[C@@H](CCCNC(=N)N)C(=O)N[C@@H](CCCCN)C(=O)N[C@@H](CCCNC(=N)N)C(=O)N[C@H](C(=O)N[C@@H](Cc1c[nH]c2ccccc12)C(=O)N[C@@H](CCCNC(=N)N)C(=O)N[C@@H](CO)C(=O)N[C@@H](C)C(=O)NCC(=O)N[C@@H](CCCNC(=N)N)C(=O)O)[C@@H](C)CC [Scrambled ZIP] (Myristoyl-RLYRKRIWRSAGR-OH; N-terminus and C-terminus assumed)	15.4	inhibited PKMζ, PKCι and PKCζ with similar Ki values	5.51	4.92	–
COc1ccc2c(c[n+](C)c3c4cc5c(cc4ccc23)OCO5)c1OC [Chelerythrine, chelerythrine]	76	–	–	–	inhibition of PKMζ with DTT, in words ([2]; 1 mM DTT included): lost all inhibitory activity; appearance in the presence of DTT ([2]; 1 mM DTT present): changed color; inhibition of PKMζ without DTT, in words ([2]; assayed without dithiothreitol (DTT)): weak inhibitor of PKMζ
